For test [1], the target named is D(2) dopamine receptor (Homo sapiens) (UniProt P14416). The test can be described thus: Positive allosteric modulation of human dopamine D2S receptor expressed in CHO cell membranes assessed as stimulation of [3H]-NPA binding at 1 to 10 uM after 60 mins by beta scintillation counting analysis. The gist of the method: (§1)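 Membranes from confluent CHO cells stably expressing human D2S, homogenized and spun at 48,400 g. Membranes were incubated with 0.25 nM [3H]NPA plus compound (eight concentrations) for 60 min at 25 °C in 50 mM Tris-HCl pH 7.4, 120 mM NaCl, 5 mM KCl, 4 mM MgCl2, 1 mM EDTA. Nonspecific binding was defined with (+)-butaclamol. Samples were filtered through PEI-treated filters. Result is % increase of specific binding over compound-free control; duplicates, three experiments, ANOVA.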
Chain of D(2) dopamine receptor (Homo sapiens) (P14416 whole entry): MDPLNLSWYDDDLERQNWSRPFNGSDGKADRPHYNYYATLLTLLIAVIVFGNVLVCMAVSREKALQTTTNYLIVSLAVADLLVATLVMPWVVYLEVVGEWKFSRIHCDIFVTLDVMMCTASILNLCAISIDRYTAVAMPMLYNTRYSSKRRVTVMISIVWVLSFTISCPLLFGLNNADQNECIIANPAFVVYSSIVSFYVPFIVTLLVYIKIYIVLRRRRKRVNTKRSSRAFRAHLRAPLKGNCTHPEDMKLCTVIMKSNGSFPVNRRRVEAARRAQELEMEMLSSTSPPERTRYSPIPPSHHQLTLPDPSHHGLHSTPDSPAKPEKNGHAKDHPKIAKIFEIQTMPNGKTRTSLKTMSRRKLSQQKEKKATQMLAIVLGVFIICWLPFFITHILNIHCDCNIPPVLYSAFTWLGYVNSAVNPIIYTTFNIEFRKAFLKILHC

Test [2] shares this target. The test can be described thus: Positive allosteric modulation of human dopamine D2S receptor expressed in CHO cell membranes assessed as stimulation of [3H]-NPA binding at 10^-12 to 10^-9 M after 60 mins by beta scintillation counting analysis. A digest of the protocol: as §1
The target is the same in test [3]. The test can be described thus: Positive allosteric modulation of human dopamine D2S receptor expressed in CHO cell membranes assessed as stimulation of [3H]-NPA binding at 10^-8 to 10^-4 M after 60 mins by beta scintillation counting analysis. A digest of the protocol:
as §1

Molecules are shown by their SMILES. Activity calls are given as the source filed them. The rule behind the calls is not given here. Residues, ends and D or L forms follow the SMILES beside them.

On to `COC(=O)CNC(=O)[C@H](CC(C)C)NC(=O)[C@H]1N[C@H](CN=[N+]=[N-])C[C@@H]1CN=[N+]=[N-]`, for which, in test [1], the outcome was Active.
Still for that read-out and setting: the result for `CC(C)C[C@H](NC(=O)[C@@H]1N[C@@H](CN=[N+]=[N-])C[C@H]1CN=[N+]=[N-])C(=O)NCC(N)=O` reads “Active”.
Consider `CC(C)[C@H](NC(=O)[C@@H]1N[C@@H](CN=[N+]=[N-])C[C@H]1CN=[N+]=[N-])C(=O)NCC(=O)O`, for which, in test [1], the result was Active.
For `CC(C)C[C@H](NC(=O)[C@H]1N[C@H](CN=[N+]=[N-])C[C@@H]1CN=[N+]=[N-])C(=O)NCC(N)=O`, the result in test [1] was Active.
`COC(=O)CNC(=O)[C@@H](NC(=O)[C@@H]1N[C@@H](CN=[N+]=[N-])C[C@H]1CN=[N+]=[N-])C(C)C`: the result in test [1] was Active.
In the case of `CC(C)[C@H](NC(=O)[C@H]1N[C@H](CN=[N+]=[N-])C[C@@H]1CN=[N+]=[N-])C(=O)NCC(N)=O`, the result in test [2] was Active. The outcome in test [3] was inactive.
In the same order, the values of `CC(C)C[C@H](NC(=O)[C@@H]1CCCN1)C(=O)NCC(N)=O` (H-Pro-Leu-Gly-NH2) are “Active” and “inactive”.
In the case of `CC(C)[C@H](NC(=O)[C@@H]1N[C@@H](CN=[N+]=[N-])C[C@H]1CN=[N+]=[N-])C(=O)NCC(N)=O`, the outcome in test [1] was Active.
On to `COC(=O)CNC(=O)[C@H](CC(C)C)NC(=O)[C@@H]1N[C@@H](CN=[N+]=[N-])C[C@H]1CN=[N+]=[N-]`, for which the outcome in test [1] was Active.
In the case of `CC(C)[C@H](NC(=O)[C@H]1N[C@H](CN=[N+]=[N-])C[C@@H]1CN=[N+]=[N-])C(=O)NCC(=O)O`, in test [2], the result was Active. Besides, the outcome in test [3] was inactive.
Turning to `CC(C)C[C@H](NC(=O)[C@@H]1N[C@@H](CN=[N+]=[N-])C[C@H]1CN=[N+]=[N-])C(=O)NCC(=O)O`, in test [1], the result was Active.
On to `COC(=O)CNC(=O)[C@@H](NC(=O)[C@H]1N[C@H](CN=[N+]=[N-])C[C@@H]1CN=[N+]=[N-])C(C)C`, for which, in test [1], the outcome was Active.

The values are drawn from ChEMBL document CHEMBL2434858, “Synthesis and allosteric modulation of the dopamine receptor by peptide analogs of L-prolyl-L-leucyl-glycinamide (PLG) modified in the L-proline or L-proline and L-leucine scaffolds” (Eur J Med Chem, 2013).
